This excerpt belongs to a sample that is enriched for hits.
Hsp70 act – Hsp70 transcriptional activators, primary screen, cell-based, HeLa, Hsp70 promoter luciferase, luminescence, 10 µM; activation, % at 10 µM; 200,000 compounds, 0.04% hits; HeLa Hsp70 promoter luciferase reporter; scaled: vehicle 0, proteasome-inhibitor control 100%; AID 1203, 2008;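 active = activation above the mean across all tested compounds plus 3 SD, cutoff set per campaign, cut at about 5.5% in these data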;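 also: 100% = MG132 at 30 µM as the positive control and 0% = DMSO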
HSF1 inh – HSF1 inhibitors in luciferase reporter cells, primary screen, cell-based, NIH3T3, luminescence. NIH3T3-HGL HSE-luciferase, MG132-induced, luminescence 8 h; active compounds read low. activity change, negative = inhibition, % at 7.5 µM (by protocol). 300,000 compounds, 0.77% hits;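 active = more than half of replicate wells show activity change below -50%, luminescence cut by over half; inconclusive = some wells, but at most half, below -50%; inactive = no replicate well below -50%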;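 also: luciferase reports HSF-1 transcriptional activity via heat shock element; 0% = median of DMSO wells and -100% = zero luminescence signal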
HSF-1 act – HSF-1 activators, primary screen, NIH3T3-HGL cells, MG132 stress, luminescence, single point | AID 504408, 2011 | NIH3T3-HGL HSF-1 luciferase reporter, 8 h; 100% = twice DMSO control signal | activation, % at 9 µM | 300,000 compounds, 1.7% hits;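 active = mean replicate activation of at least 50% with a set share of replicates each reaching 50%; inconclusive = only one of those two conditions met; inactive = mean below 50% and too few replicates reaching it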;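 also: 0% = median of the neutral control wells and 100% = twice that signal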
Lmaj promast – Leishmania major promastigote growth inhibition, primary screen; Leishmania major promastigotes, resazurin fluorescence viability; inhibition, % at 10 µM; 200,000 compounds, 9% hits; AID 1063, 2008; in the data active = inhibition above about 50%;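 also: promastigotes grown with compound for 44 hours at 28 °C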
T cruzi inh – inhibitors of intracellular T. cruzi growth, primary screen, luminescence, NIH3T3 host cells. inhibition, % (concentration not given with the values). T. cruzi beta-gal in NIH3T3, 90 h. 300,000 compounds, 1.4% hits;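 active = mean inhibition across valid replicates above about 55%, limit read from the data; inconclusive = mean below that limit but half or more replicates reach it; inactive = mean below it, under half of replicates reach it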;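 also: signal also drops with host cell toxicity which is not excluded here; 0% = plate median of DMSO wells and 100% = zero luminescence signal; higher percent means less beta-gal luminescence so fewer parasites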
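Material: NIH/3T3 host cells with β-galactosidase reporter T. cruzi; Input: 5,000 host fibroblasts per well; Medium: DMEM, 2% fetal bovine serum; Compound: 50 nL DMSO compound solution per well; Schedule: 3 h host attachment, then at least 90 h co-culture; Detection: luminescent β-galactosidase signal after 60 min lysis.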
The depositor's hits bear a star; ? = inconclusive; nt = no result shown.

SMILES	Hsp70 act	HSF1 inh	HSF-1 act	Lmaj promast	T cruzi inh
COc1cc(OC)c(C=O)c(OC(=O)N(C)C)c1	0	-9	-11	-4	-8
Cc1ccc(N2C(=O)NC(=O)/C(=C/c3cnn(-c4ccc(C)cc4)c3)C2=O)cc1	0	-70*	-75	85*	-1
CC(CCc1ccccc1)NC(C)C(O)c1ccc(O)cc1 (stereo unspecified)	0	-4	-5	89*	5
CCCN1CCc2cc(O)cc3c2[C@H]1Cc1ccc(O)c(O)c1-3	nt	39	24	nt	-8
CC1C(OC(=O)CCC(=O)NC(C)(C)CO)O[C@H]2OC3(C)CC[C@H]4[C@H](C)CCC1C24OO3 (stereo partly specified)	nt	-7	-20	nt	8
CSc1ccc(CN2CCN(C(=O)COc3ccc(C)cc3)CC2)cc1	0	-35	-40	87*	34
Cc1ccc(NC2=NCCCS2)cc1Cl	nt	-9	25	nt	33
CC(=O)c1c(C)[nH]c(C(=O)N2CCC3(CC2)OCCO3)c1C	0	-7	4	-4	4
CC(C)CCOP(N)(=O)Oc1ccccc1Cl (stereo unspecified)	nt	1	1	nt	-8
O=C(c1cccc(Cl)c1)C1CCCN(Cc2cccc3cnccc23)C1 (stereo unspecified)	0	18	21	95*	42
C/C(=N\NC(N)=O)c1c(O)n(C)c(=O)n(C)c1=O	0	3	-3	-7	3
COCCNC(=O)c1c(N)n(Cc2ccco2)c2nc3ccccc3nc12	0	46	?	55*	0
C/C=C(\C)C(=O)N[C@@H](c1ccccc1)[C@@H](O)C(=O)O[C@H]1C[C@@]2(O)[C@@H](OC(=O)c3ccccc3)C3[C@](C)(C(=O)[C@H](OC(C)=O)C(=C1C)C2(C)C)[C@H](O)C[C@H]1OC[C@@]31OC(C)=O (stereo partly specified)	nt	-8	-6	nt	56*
Cc1c(C(=O)C(=O)N2CCC3(CC2)OCCO3)c2ccccc2n1C	0	4	25	-12	-13
COc1ccc(N=C(C)c2c(O)n(C)c(=O)n(C)c2=O)c(OC)c1	0	-3	-5	0	-9
CCCCSP1(=S)NCCCO1 (stereo unspecified)	0	2	-11	-4	-1
Cc1cc(C=C2C(=O)NC(=S)NC2=O)c(C)n1-c1ccc2c(c1)OCO2	0	0	-4	86*	-1
COC(=O)C(O)(c1ccc(N(C)C(=O)COc2ccccc2)cc1)C(F)(F)F (stereo unspecified)	-1	5	20	-5	-2
COP(=O)(OC)C(O)C(Cl)(Cl)Cl (stereo unspecified)	0	nt	nt	-7	nt
Fc1cccc(F)c1CN1CCN(c2ccc(Cl)cc2)CC1	nt	15	60*	nt	2
COc1cc2c3cc1Oc1cc(ccc1O)C[C@@H]1c4c(cc(OC)c(O)c4Oc4ccc(cc4)C[C@H]3N(C)CC2)CCN1C	0	-7	7	100*	26
O=C(NC1CC1)C1CSC(c2cccnc2)=N1 (stereo unspecified)	0	-5	-10	3	-4
N=C1c2ccccc2CN1CC(=O)c1ccccc1	0	7	32	-3	-9
CC(=O)c1ccccc1NC(=O)C1C2CCC(O2)C1C(=O)O (stereo unspecified)	0	38	68*	-5	-10
C/C(=N/OC(=O)N(C)C)c1ncc(C(F)(F)F)cc1N1CCOCC1	0	-3	9	5	9
SMILES	Hsp70 act	HSF1 inh	HSF-1 act	Lmaj promast	T cruzi inh
O=C(c1cccc(Cl)c1)C1CCCN(Cc2ccon2)C1 (stereo unspecified)	0	6	12	-3	-12
Cn1c(NN=O)nc2ccccc21	0	-36	-33	97*	55*
CN1c2ccc([N+](=O)[O-])cc2CC2(C(=O)NC(=O)N(c3ccccc3)C2=O)C1c1ccccc1 (stereo unspecified)	0	-4	-14	58*	72*
Cc1cccc(OCC(=O)N2CCN(Cc3ccc4c(c3)OCO4)CC2)c1	0	12	46	83*	-2
COc1ccc(C(O)C(C)NC(C)C(O)c2ccc(OC)cc2)cc1 (stereo unspecified)	nt	-5	10	nt	-11
O=C1CN(C(=O)CN2CCCCC2)C(c2ccccc2)c2cc(Br)ccc2N1 (stereo unspecified)	0	15	28	98*	7
CCC(C)n1c(O)c(/C=N/N2CCOCC2)c(=O)[nH]c1=S (stereo unspecified)	0	-5	2	55*	-2
CC(=NCCCn1ccnc1)c1c(O)n(C)c(=O)n(C)c1=O	0	3	3	-1	-9
CCN(CC)C(=O)c1ccc(NC(=O)Nc2ccccc2F)cc1	0	-64*	-70	-3	-2
CSc1ncc(/C=C2/C(=O)NC(=O)N(c3ccc(C)cc3)C2=O)cn1	0	-6	30	0	-2
O=C(c1ccc2c3c(cccc13)CC2)C1CCCN(CC2CC2)C1 (stereo unspecified)	0	-12	-6	99*	27
CCN(CC)C1=NC(=[N+](CC)CC)c2ccccc21	0	-6	-9	100*	?
O=C(Cn1ncn2c(cc3cc(F)ccc32)c1=O)N1CCC2(CC1)OCCO2	nt	3	4	nt	-4
C=CCNC(=O)c1c(N)n(Cc2ccco2)c2nc3ccccc3nc12	0	97	134*	100*	-15
CCC(=O)N1CC(=O)Nc2ccc(Br)cc2C1c1ccccc1 (stereo unspecified)	0	12	27	0	-12
Cc1nn(-c2ccccc2)c2c1C(c1ccc3c(c1)OCO3)SCC(=O)N2 (stereo unspecified)	0	-1	4	99*	-2
CCN1CCN(c2cc(N3CCCC3)c(F)cc2[N+](=O)[O-])CC1	0	1	8	71*	14
O=C(COc1ccccc1)N1CCN(C2CCCC2)CC1	0	16	47	85*	4
CCCCn1c(O)c(C(CC)=Nc2cccc(C(=O)O)c2)c(=O)[nH]c1=O	-1	-8	-7	-2	-16
CCN(CC)CCCOC(=O)C(OC(C)C)(c1ccccc1)c1ccccc1	0	1	17	89*	33
Fc1c(F)c(F)c(N2CCNCC2)c(F)c1F	1	3	-1	28	-5
CCOc1ccc(-n2c(O)c(C=NCCN(CC)CC)c(=O)[nH]c2=O)cc1	0	-2	-7	-2	0
Cn1cnc([N+](=O)[O-])c1Sc1ccc([N+](=O)[O-])cc1	0	6	0	84*	23
CCN1C(=O)C(=Cc2ccc(C)s2)C(=O)N(CC)C1=S	0	-5	-12	84*	-20
COc1ccc(C)cc1NC(=O)c1c(C)nn(Cc2ccccc2)c1Cl	0	-1	12	-7	9
Fc1ccc(C(OCCN2CCCC2)c2ccc(Br)cc2)cc1 (stereo unspecified)	0	7	14	100*	19
